Reference: PMC6146057 (ACS chemical neuroscience, 2018)

Key:
cytochrome P450 1A2 = target: T1, cytochrome P450 1A2 (Homo sapiens, UniProt P05177); experiment: CYP450 inhibition in human liver microsomes, 1A2; format: in vitro ADME
T1 sequence (P05177 1-516): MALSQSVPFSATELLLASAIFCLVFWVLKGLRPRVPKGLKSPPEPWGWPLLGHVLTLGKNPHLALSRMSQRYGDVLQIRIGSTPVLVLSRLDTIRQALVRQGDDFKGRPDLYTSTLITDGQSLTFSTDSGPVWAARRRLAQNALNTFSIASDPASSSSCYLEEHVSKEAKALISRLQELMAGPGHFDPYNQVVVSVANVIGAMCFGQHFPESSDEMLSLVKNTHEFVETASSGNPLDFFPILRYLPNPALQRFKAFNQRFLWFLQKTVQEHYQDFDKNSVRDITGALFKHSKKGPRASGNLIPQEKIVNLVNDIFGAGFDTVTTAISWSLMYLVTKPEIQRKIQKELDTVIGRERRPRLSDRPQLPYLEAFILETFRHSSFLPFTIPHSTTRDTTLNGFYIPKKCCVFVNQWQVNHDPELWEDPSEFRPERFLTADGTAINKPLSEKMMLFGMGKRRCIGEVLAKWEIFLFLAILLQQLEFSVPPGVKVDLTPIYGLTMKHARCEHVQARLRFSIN

rat M1 = target: T2, rat M1 (Rattus norvegicus, UniProt P08482); experiment: Calcium mobilization assay, rat M1 cell line; format: cell-based
T2 sequence (P08482 1-460): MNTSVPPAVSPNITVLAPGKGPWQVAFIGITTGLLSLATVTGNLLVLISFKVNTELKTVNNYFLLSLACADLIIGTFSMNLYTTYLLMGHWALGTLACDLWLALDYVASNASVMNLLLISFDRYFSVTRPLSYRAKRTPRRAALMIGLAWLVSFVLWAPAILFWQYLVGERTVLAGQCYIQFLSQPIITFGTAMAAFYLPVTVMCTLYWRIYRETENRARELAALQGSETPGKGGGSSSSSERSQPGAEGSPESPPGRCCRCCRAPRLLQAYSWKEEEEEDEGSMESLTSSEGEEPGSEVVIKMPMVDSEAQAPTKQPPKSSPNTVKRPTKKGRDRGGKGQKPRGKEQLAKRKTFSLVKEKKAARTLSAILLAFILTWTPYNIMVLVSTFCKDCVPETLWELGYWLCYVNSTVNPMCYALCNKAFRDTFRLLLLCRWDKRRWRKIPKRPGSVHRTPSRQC
Procedure, shortened: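 Muscarinic receptor-expressing CHO cells were plated at 20,000 cells/well in medium without G418 the day before. They were loaded with 1.15 μM Fluo-4 AM for 45 min at 37 °C in HBSS with 20 mM HEPES and 2.5 mM probenecid. Test compound (10-point 1:3 series, top final 30 μM) was added for 2.5 min, then EC20 ACh for 1 min. Calcium flux was fitted with a four-parameter logistic curve.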

IC50 (cytochrome P450 1A2): > 30 µM
EC50 (rat M1; M1 PAM pEC50, rat M1 cell line, high expression): 0.234 µM
EC50 (rat M1; M1 agonist activity EC50, rat M1 cell line, compound alone): 5.6 µM
EC50 (rat M1; M1 agonist activity pEC50, rat M1 cell line, compound alone): 5.37 µM
EC50 (rat M1; Rat M1 CRC EC50, Figure 4B): 0.253 µM
M1 agonist activity, % ACh (rat M1; rat M1 cell line, compound alone): 26 ± 6 % ACh
M1 PAM efficacy, % ACh Max (rat M1; rat M1 cell line, high expression): 83 ± 1 % ACh Max
SMILES: O=C(N[C@H]1CCCC[C@@H]1O)[C@H]1CN(Cc2ccc(-n3cccn3)cc2)c2ccccc2O1 [VU0486846, (2R)-N-[(1S,2S)-2-Hydroxycyclohexyl]-4-[(4-pyrazol-1-ylphenyl)-methyl]-2,3-dihydro-1,4-benzoxazine-2-carboxamide]
